Source: PubChem (PCMD)
Shown are actives, neighbours in structure and some others; about 1% of the full set was active somewhere.
Yeast eIF2B: modulators of yeast eIF2B activity; S. cerevisiae eIF2B-epsilon R284H, GCN4-lacZ luminescence; inhibition, % at 25 µM (by protocol); hit rate 0.91% among 27,000;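 active means mutant luminescence inhibited past about 50% while wild type luminescence and mutant growth stay under set limits, limit read from the data; inconclusive means mutant versus wild type luminescence inhibition gap past a set limit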
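material = yeast eIF2B-epsilon R284H mutant carrying GCN4–beta-galactosidase fusion | schedule = 16 h growth with compound at 30 °C, 90 min Beta-Glo step | measured by = luminescence and A595 | compound dosing = one concentration, 25 µM, 0.25% DMSO | read-out basis = % inhibition of reporter signal and growth versus controls | buffer or medium = YPD medium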
Yeast tox: Inhibits yeast growth, turbidity readout. S. cerevisiae wild-type growth, A595 turbidity, 16 h. growth inhibition, % at 25 µM (by protocol). hit rate 0.3% among 30,000;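 active means mutant and wild-type yeast strains alike exhibit over 30% growth inhibition; inconclusive means a strain exceeds 50% while the second remains under 30%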
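System: S. cerevisiae wild-type or eIF2Bepsilon-R284H mutant strain; times: 16 h growth with compound, 30 °C; signal: absorbance at 595 nm (turbidity); measure: growth inhibition (%) versus cell controls and blanks; compound: 25 µM single dose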
Large screens that a line does not name were inactive.

CCN(CC)Cc1c(CC(C)C)oc(C)c1C(=O)O	none (no result: Yeast eIF2B)
CC1(C)Cc2c(c(=S)nc(-c3ccccc3)n2CCOCCO)CO1	Yeast eIF2B 51.4
CCOC(=O)N1CCN(c2nc(N(c3ccccc3)c3ccccc3)nc(-n3ccnc3)n2)CC1	Yeast tox 47.9
CC(C)C1Oc2ccccc2N(CC(=O)N(Cc2ccccn2)CC2CCCO2)C1=O (centres undefined)	Yeast eIF2B 58.9
COc1cc2[nH]c(=S)n(N(C(C)=O)C(C)=O)c(=O)c2cc1OC	none (no result: Yeast eIF2B)
Cc1cc2c(c(=O)n1CC1CCCO1)C(c1ccco1)C(C#N)=C(N)O2 (centres undefined)	Yeast eIF2B 64.4
CCCc1nnc(NC(=O)CN2C(=O)c3ccccc3C2=O)s1	none
Cc1cc(Br)c2[nH]c3c(c2c1)CCCC3=O	none
O=c1cc(CSc2nnc(COc3ccccc3Cl)o2)nc2sccn12	none
Cc1ccc(C)c(N2CCN(S(=O)(=O)c3ccc4c(c3)CCC(=O)N4)CC2)c1	none
CCCCCOC(=O)Nc1nnc(CCC)s1	Yeast eIF2B 50.6
Cc1nc(-c2cccc(NS(=O)(=O)c3ccc4ccccc4c3)c2)cs1	none
CC1=CC(C)(C)N(C(=O)C(C)N2C(=O)c3ccccc3C2=O)c2ccc(C)cc21 (centres undefined)	none
COc1cc(NC(=O)c2ccccc2)c(OC)cc1Cl	none
Cc1ccc(S(=O)(=O)Cc2ccc(C(=O)O)o2)cc1	none
Cc1ccccc1C(=O)NCc1nnc(SCC(=O)N2c3ccccc3Sc3ccccc32)n1C	none
N#Cc1ccc(-c2ccco2)nc1SCc1ccccc1	none
O=C1CC(N2CCN(c3nc4ccccc4s3)CC2)C(=O)N1Cc1cccs1 (centres undefined)	Yeast tox 72.9
COc1cc(NS(=O)(=O)c2ccc(Br)s2)cc(OC)c1	none
Cc1ccc2nc(-c3cccnc3)oc2c1	Yeast eIF2B 53.1
COc1ccc(C)cc1-n1nnnc1SCC1CCCCO1 (centres undefined)	none
CCOC(=O)C1=C(c2ccccc2)N=C2SCC(=O)N2C1c1ccc(OC)c(OC)c1 (centres undefined)	none
CCC(Sc1nc2sc(C(=O)OC)c(C)c2c(=O)n1N)C(=O)NCC1CCCO1 (centres undefined)	Yeast eIF2B 50.3
CC1Cc2ccccc2N1C(=O)c1cc2c(=O)n3ccccc3nc2n1C (centres undefined)	none
CC(=O)OCCCN1c2ccccc2Nc2nnc(-c3ccccc3)cc21	none (no result: Yeast eIF2B)
Cc1ccc(-c2cc3nc(-c4ccccc4)cc(N4CCOCC4)n3n2)cc1	none (no result: Yeast eIF2B)
COc1cc2[nH]c(=S)n(C3CCCC3)c(=O)c2cc1OC	Yeast tox 32.3
COC(=O)c1cc2c(=O)n3ccccc3nc2n(C)c1=N	Yeast tox 31.9
COCC(=O)Nc1cc(OC)c(Cl)cc1OC	Yeast eIF2B 55.1
CC(NC(=O)Cn1nnc(-c2ccncc2)n1)c1ccccc1 (centres undefined)	none
CCN1CCN(c2cc(-c3ccccc3)nc3cc(-c4cccc(F)c4)nn23)CC1	Yeast eIF2B 53.2 (no result: Yeast tox)
COc1cccc(C(=O)Nc2cccc(C(=O)N3CCOCC3)c2)c1	Yeast eIF2B 59.2
COCc1c(C(=O)N2CCN(c3ccc(C(F)(F)F)cn3)CC2)oc2ccccc12	none
COc1ccc(OC)c2c(C)cc(N3CCN(C(=O)c4ccc(Cl)cc4)CC3)nc12	none (no result: Yeast eIF2B)
Cc1ccc(CSCC(=O)Nc2ccc3c(c2)OCO3)cc1	none (no result: Yeast eIF2B)
c1ccc(C(c2ccccc2)N2CCN(c3nc4ccccc4n4cnnc34)CC2)cc1	none
Cc1cc(C)n(CCn2nc(C)cc2C)n1	none
Cc1cc2c(c(=O)n1CCCn1ccnc1)C(c1ccco1)C(C#N)=C(N)O2 (centres undefined)	none
Cc1cc(N2CCC(C)CC2)n2nc(C)c(-c3ccccc3)c2n1	none
COC(=O)c1cccc(NC(=O)c2ccc(S(=O)(=O)N3CCN(C)CC3)cc2)c1	Yeast eIF2B 58.6
COc1ccc2cc(CN(CC3CCCO3)S(=O)(=O)c3ccccc3Cl)c(=O)[nH]c2c1 (centres undefined)	none
N#Cc1c(SCC(N)=O)nc2c(c1-c1ccc(OCc3ccccc3)cc1)CCCC2	none
CC(C)C(=O)N1CCN(C2=NS(=O)(=O)c3ccccc32)CC1	Yeast eIF2B 53.2
COc1ccc(N/C(C)=C2/C(=O)C(=O)N(CCO)C2c2ccc(Br)cc2)cc1 (centres undefined)	none
COc1ccc(C2c3c(ncn(CCN4CCOCC4)c3=N)Oc3ccc4ccccc4c32)cc1 (centres undefined)	none
Cc1cc2ncc(C(=O)Nc3ccccc3)c(C)n2n1	Yeast eIF2B 51.9
CCOCCCNC(=O)C1CCN(c2cc(C)nc3c(-c4ccc(OC)c(OC)c4)c(C)nn23)CC1	Yeast eIF2B 63.3
O=C(c1ccco1)N1CCN(c2nc(-c3ccc(F)cc3)cs2)CC1	none
Cc1cc(C)n(-c2cc(=O)n(C)c(=O)n2C)n1	Yeast eIF2B 50.8
N#Cc1c(Sc2ncc(C(F)(F)F)cc2Cl)nsc1C/C=N\OCc1ccccc1Br	none
c1ccc(NCn2cncn2)nc1	none
